According to ChEMBL document CHEMBL3044605, “Inhibition of the Fe(4)S(4)-cluster-containing protein IspH (LytB): electron paramagnetic resonance, metallacycles, and mechanisms” (J Am Chem Soc, 2010):

Biological target: T1, 4-hydroxy-3-methylbut-2-enyl diphosphate reductase (Aquifex aeolicus (strain VF5), UniProt O67625)
T1 sequence (O67625 whole entry): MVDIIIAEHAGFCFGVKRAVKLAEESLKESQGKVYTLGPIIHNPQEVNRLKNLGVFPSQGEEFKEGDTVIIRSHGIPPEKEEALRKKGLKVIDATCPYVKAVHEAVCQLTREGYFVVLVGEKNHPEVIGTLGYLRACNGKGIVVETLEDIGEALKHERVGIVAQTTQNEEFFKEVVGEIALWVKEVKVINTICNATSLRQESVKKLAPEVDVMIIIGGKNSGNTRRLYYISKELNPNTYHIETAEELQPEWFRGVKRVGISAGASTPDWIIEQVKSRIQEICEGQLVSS
Assay: Inhibition of Aquifex aeolicus IspH expressed in Escherichia coli BL21 (DE3) using HMBPP substrate
Assay type: single protein
Outline: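 A. aeolicus IspH expressed in BL-21(DE3), Ni-NTA purified, Fe4S4 cluster reconstituted anaerobically (DTT, sulfur, FeCl3; A410/A280 ≥0.38). Anaerobic assay, room temp, pH 8.0 Tris/NaCl/glycerol buffer, 0.4 mM dithionite, 2 mM methyl viologen, 72 nM IspH. Inhibitor preincubated 10 min, then 34 μM HMBPP added. Initial rates at 732 nm, dose-response fit for IC50; Ki via Cheng-Prusoff (KM 7 μM).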

Row | SMILES | IC50 [µM] | Ki [µM]
1 | O=P(O)(O)OP(=O)(O)OCc1ccncc1 [(PYRIDIN-4-YL)-METHYL-DIPHOSPHATE] | 149 | 
2 | Cc1ccnc(NC(P(=O)(O)O)P(=O)(O)O)c1 | 67 | 
3 | C#CCCOP(=O)(O)OP(=O)(O)O [BUT-3-YNYL DIPHOSPHATE] | 0.45 | 0.06
4 | O=P(O)(O)OP(=O)(O)OCCc1cccnc1 [PYRIDIN-3-YL-ETHYL-DIPHOSPHATE] | 9.1 | 1.2
5 | O=P(O)(O)C(Cc1cccnc1)P(=O)(O)O | > 1000 | 
6 | O=P(O)(O)OP(=O)(O)OCC#CCO [4-HYDROXYBUT-2-YNYL DIPHOSPHATE] | 26 | 
7 | Cc1ccc[n+](CC(O)(P(=O)([O-])O)P(=O)(O)O)c1 (configuration not stated) | 540 | 
8 | O=P(O)(O)C(O)(Cc1cccnc1)P(=O)(O)O [RISEDRONIC ACID] | > 1000 | 
9 | CC(Cc1cccnc1)(P(=O)(O)O)P(=O)(O)O | > 1000 | 
10 | O=P(O)(O)OP(=O)(O)OCCCc1cccnc1 [PYRIDIN-3-YL-PROPYL-DIPHOSPHATE] | 463 | 
11 | O=P(O)(O)C(CNc1ccccn1)P(=O)(O)O | > 1000 | 
12 | O=P(O)(O)C(O)(Cc1ccccn1)P(=O)(O)O | 485 | 
13 | C[n+]1cccc(CC(O)(P(=O)(O)O)P(=O)(O)O)c1 | > 1000 | 
14 | O=P(O)(O)OP(=O)(O)OCc1cccnc1 | 38 | 
15 | O=P(O)(O)OP(=O)(O)OCc1ccc(Cl)nc1 | 3700 | 
16 | C#CCCCOP(=O)(O)OP(=O)(O)O [PENT-4-YNYL DIPHOSPHATE] | 6.5 | 
17 | C#CCOP(=O)(O)OP(=O)(O)O [PROP-2-YNYL DIPHOSPHATE] | 6.7 | 
18 | N#CCCOP(=O)(O)OP(=O)(O)O [2-CYANOETHYL DIPHOSPHATE] | 53 | 
19 | O=P(O)(O)OP(=O)(O)OCc1ccccn1 [(PYRIDIN-2-YL)-METHYL-DIPHOSPHATE] | 1200 | 
20 | N#CCOP(=O)(O)OP(=O)(O)O [CYANOMETHYL DIPHOSPHATE] | 245 | 
